Our source for the Km values is ChEMBL document CHEMBL1128665, “Design, synthesis, and structure-activity relationship of novel dinucleotide analogs as agents against herpes and human immunodeficiency viruses” (J Med Chem, 1995).

A word on the Km: it is the concentration of substrate that gives half-maximal velocity.

Compound in data set [1]: Nc1ncnc2c1ncn2COCCO
In words: (§1) Km value was determined by competitive inhibition of Adenosine deaminase. The procedure, abridged:
(§2)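 Deamination rates of the nucleoside or nucleotide substrates were followed with calf mucosal adenosine deaminase (EC 3.5.4.4) in buffer solution. Km and Vmax, expressed relative to ara-A, were derived from these rates.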

Compound in data set [2]: Nc1ncnc2c1ncn2COCCP(=O)(O)O[C@H]1[C@H](O)[C@H](n2cnc3c(N)ncnc32)O[C@@H]1CO
Described as §1. The method, boiled down: as §2

Compound in data set [3]: Nc1ncnc2c1ncn2COCCP(=O)(O)O
Described as §1. The procedure, abridged: as §2

Compound in data set [4]: Nc1ncnc2c1ncn2[C@@H]1O[C@H](CO)[C@@H](O)[C@H]1O
Described as §1. The procedure, abridged:
as §2

Compound in data set [5]: COC(=O)C(C)NP(=O)(CCOCn1cnc2c(N)ncnc21)O[C@H]1[C@H](O)[C@H](n2cnc3c(N)ncnc32)O[C@@H]1CO
In words: Km value was determined by competitive inhibition of Adenosine deaminase No reaction at 1500 uM.

B1: Adenosine deaminase (Bos taurus), P56658 (protein)
chain: MAQTPAFNKPKVELHVHLDGAIKPETILYYGRKRGIALPADTPEELQNIIGMDKPLSLPEFLAKFDYYMPAIAGCREAVKRIAYEFVEMKAKDGVVYVEVRYSPHLLANSKVEPIPWNQAEGDLTPDEVVSLVNQGLQEGERDFGVKVRSILCCMRHQPSWSSEVVELCKKYREQTVVAIDLAGDETIEGSSLFPGHVKAYAEAVKSGVHRTVHAGEVGSANVVKEAVDTLKTERLGHGYHTLEDATLYNRLRQENMHFEVCPWSSYLTGAWKPDTEHPVVRFKNDQVNYSLNTDDPLIFKSTLDTDYQMTKNEMGFTEEEFKRLNINAAKSSFLPEDEKKELLDLLYKAYGMPSPASAEQCL
As to B1, the Km in data set [1] was 138 µM; in data set [2], 166 µM; in data set [3] it was 248 µM; in data set [4] it was 45.3 µM; in data set [5], “No reaction”.
